# Sampled rows, rich in hits. Any-hit rate of the full collection: about 1.6%.
# p97 ATPase inh: blocks human p97 ATPase activity | inhibition, % at 8 µM | AID 1481 | P55072 | recombinant p97 ATPase, Kinase-Glo ATP luminescence, 3 h | 0.42% of 220,000 active; in the data active means inhibition above about 15%;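 further: 0% = DMSO vehicle and 100% = wells lacking enzyme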
# p47phox inh: blocks human p47phox regulatory protein of NADPH oxidases | 0.53% of 220,000 active | inhibition, % at 24.7 µM | p47phox/p22phox peptide binding, fluorescence polarization, 2 h | P14598;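 further: 0% = p47phox with labelled peptide and 100% = labelled peptide alone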
# Target sequence (P14598 whole entry, looked up): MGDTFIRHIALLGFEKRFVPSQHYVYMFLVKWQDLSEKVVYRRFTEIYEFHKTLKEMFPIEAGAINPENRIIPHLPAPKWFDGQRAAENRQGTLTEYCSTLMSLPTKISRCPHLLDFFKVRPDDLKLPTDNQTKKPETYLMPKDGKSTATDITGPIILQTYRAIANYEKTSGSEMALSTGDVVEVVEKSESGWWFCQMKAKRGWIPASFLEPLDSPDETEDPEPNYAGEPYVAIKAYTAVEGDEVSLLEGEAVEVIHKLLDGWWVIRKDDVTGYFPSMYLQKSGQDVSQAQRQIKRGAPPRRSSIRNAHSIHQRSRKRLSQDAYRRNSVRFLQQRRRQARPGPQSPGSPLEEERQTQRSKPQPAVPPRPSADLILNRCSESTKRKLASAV
# Tb MetRS inh: Trypanosoma brucei MetRS inhibition | inhibition, % at 11.9 µM | purified T. brucei MetRS, ATP depletion, Kinase-Glo luminescence | AID 624268 | 0.4% of 360,000 active;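 active means inhibition above a per-plate cutoff of the control wells' mean inhibition plus 3 SD, cut at about 5.5% in these data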;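 further: 0% = DMSO wells median and 100% = median of wells with control inhibitor compound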
#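 Test system – parasite MetRS enzyme · Reagent – substrates ATP, L-methionine and bulk Escherichia coli tRNA · Doses – 11.9 µM compound single dose, 0.9% DMSO · Times – 15 min enzyme-compound preincubation, 2 h reaction, 10 min detection, 25 °C · Signal – Kinase-Glo luminescence, ATP depletion format · Controls – DMSO-only wells as low control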
# eIF4E-4G inh: eIF4E/eIF4G interaction inhibition in translation initiation. P63073+Q04637. TR-FRET eIF4E-eIF4GI(517-606) binding, 2 h. inhibition, % at 21.7 µM. 0.37% of 220,000 active. AID 782;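 further: 0% = full FRET control wells and 100% = background wells lacking eIF4GI fragment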
# UBC9 SUMO inh: blocks human SUMOylation mediated by UBC9; HTRF SUMOylation assay, SAE1/SAE2 + UBC9, in vitro; P63279; inhibition, % at 35 µM; 0.36% of 290,000 active; in the data active means inhibition above about 50%, passing the limit was not always enough
# Target sequence (P63279 whole entry, looked up): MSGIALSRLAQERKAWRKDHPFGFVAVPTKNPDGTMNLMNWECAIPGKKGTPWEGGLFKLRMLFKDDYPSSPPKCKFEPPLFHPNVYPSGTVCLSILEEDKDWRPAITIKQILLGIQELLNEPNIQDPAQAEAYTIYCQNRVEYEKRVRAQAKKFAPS
# 14-3-3 Bad inh: disrupts binding of bovine 14-3-3 zeta to phospho-Bad peptide; TR-FRET 14-3-3zeta/Dy647-pBad peptide displacement, 1 h; inhibition, % at 21.7 µM; 0.71% of 220,000 active; AID 781;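 active means inhibition above about 70%, limit read from the data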;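 further: 0% = full 14-3-3 plus peptide FRET controls and 100% = background without 14-3-3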
# Tb MetRS conf: Trypanosoma brucei MetRS inhibition confirmed; T. brucei MetRS enzyme, luminescence (ATP depletion); 93% of 1,400 active; inhibition, % at 11.9 µM; AID 624412; shares compounds with Tb MetRS inh; in the data active means inhibition above about 7%
# Jurkat cytotox: Jurkat T cell cytotoxicity for MetRS hits; shares compounds with Tb MetRS inh; Jurkat cells viability, ATP luminescence; inhibition, % at 8.3 µM; 12% of 1,400 active; AID 624413; in the data active means inhibition above about 15%;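 further: 0% = vehicle and 100% = reference inhibitor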
# TbMetRS FP orth: inhibits T. brucei methionyl tRNA synthetase in orthogonal FP test. shares compounds with Tb MetRS inh. purified T. brucei MetRS, fluorescence polarization. inhibition, % at 11.9 µM. 44% of 1,400 active; in the data active means inhibition above about 17%;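 further: 0% = vehicle wells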
# The depositor's hits bear a star; . = not tested or not shown.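 How the source made its calls, unless noted: active means inhibition above about 30% (limit read from the data); inactive means the rest.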
SMILES,p97 ATPase inh,p47phox inh,Tb MetRS inh,eIF4E-4G inh,UBC9 SUMO inh,14-3-3 Bad inh,Tb MetRS conf,Jurkat cytotox,TbMetRS FP orth
O=c1c2cc(Cl)ccc2[nH]c(=S)n1Cc1ccco1,4.3,1.8,8.1*,-1.3,15.5,-17.9,12.6*,3.0,5.0
Cc1cc(/C=C2\C(=N)N3N=C(c4ccco4)SC3=NC2=O)c(C)n1Cc1ccccc1,6.4,-95.8,0.1,-2.1,.,-9.6,.,.,.
CCc1c(O)nc(SCC(=O)Nc2ccc(Br)cc2)n(-c2ccc(C)cc2)c1=O,.,.,6.4*,.,16.4,.,22.1*,1.2,1.6
COc1ccc(C2=Nc3ccccc3N(C(=O)c3ccc(C(F)(F)F)cc3)C2C(=O)Nc2ccc3c(c2)OCCO3)cc1 (centres undefined),.,.,-0.5,.,.,.,.,.,.
O=C(C/C=N\OCc1ccc([N+](=O)[O-])cc1)Nc1ccccc1,0.5,-9.5,12.7*,-0.2,-6.0,-8.0,31.3*,0.1,12.1
CC1CCCCC1NC(=O)c1ccc(-n2cncn2)cc1 (centres undefined),.,.,0.2,.,.,.,.,.,.
O=c1[nH]c(COc2ccc(Br)cc2Cl)nc2ccccc12,.,.,6.2*,.,5.4,.,30.0*,3.0,14.0
O=C1CCCN1CCCNc1ncnc2c1[nH]c1ccc(Cl)cc12,0.9,-12.1,62.3*,3.1,4.5,-5.7,70.5*,4.5,50.6*
CCN(CC)S(=O)(=O)c1cc(NC(=O)CN2C(=O)NC3(CCCc4ccccc43)C2=O)ccc1C (centres undefined),2.5,-17.1,-0.8,2.7,-15.5,6.0,.,.,.
COC(=O)c1ccc(CNC(=O)Cn2nnnc2CN(C)C(C)C)cc1,.,.,-0.5,.,-3.9,.,.,.,.
CN(C(=O)CSc1nc2ccc(Cl)cc2[nH]1)C1CCS(=O)(=O)C1 (centres undefined),.,.,10.5*,.,.,.,36.2*,3.8,24.1*
COc1ccc(O)cc1CN1CCN(c2ncc(Cc3ccccc3)cn2)CC1,.,.,-0.2,.,.,.,.,.,.
COc1ccc(OCCn2c(C)c(/C=N/n3cnnc3)c3ccccc32)cc1,2.9,0.7,-0.9,-1.3,-1.5,-2.8,.,.,.
COC(=O)c1ccc(C2c3[nH]c4ccccc4c3C[C@H]3C(=O)N(C)CC(=O)N23)cc1 (some centres undefined),.,.,-0.8,.,17.0,.,.,.,.
O=C(NCc1cc(Cl)cc(Cl)c1)c1ccc2nc([C@@H]3O[C@H](CO)[C@@H](O)[C@H]3O)[nH]c2c1,.,.,11.4*,.,.,.,45.1*,-1.7,24.7*
Cc1oc(-c2ccccc2)nc1C(=O)O,-0.3,-6.1,-1.2,-0.5,-5.0,-9.7,.,.,.
COC(=O)c1cccc(-c2ccc(C(c3c(C)[nH][nH]c3=O)c3c(C)[nH][nH]c3=O)o2)c1,12.4,-11.8,-0.3,-1.1,.,-20.0,.,.,.
COCCNC(=O)C1CCCN(Cc2ccccc2F)CC1 (centres undefined),.,.,-0.1,.,.,.,.,.,.
CC(C)(C)[C@H]1C=C(C(=O)NCc2nc3ccccc3[nH]2)O[C@@H](OCc2ccc(CO)cc2)C1,.,-51.3,62.5*,-3.8,-18.7,-8.0,86.8*,6.7,60.8*
Oc1oc(-c2ccc(Br)cc2)nc1C=Nc1ccc(Br)cn1,4.4,-166.5,8.7*,1.9,-11.5,-5.2,64.6*,-3.9,31.6*
COc1ccc2c3c(n(C(=O)OC(C)(C)C)c2c1)C1CC=C(COC(C)=O)CN1CC3 (centres undefined),.,.,-0.5,.,.,.,.,.,.
COc1cc(C2C(C#N)=C(N)Oc3cc(C)n(CC4CCCO4)c(=O)c32)cc2c1OCO2 (centres undefined),1.8,-20.0,78.2*,0.7,-8.7,-5.0,4.3,0.7,1.2
O=C1[C@@H]2Cc3c([nH]c4ccccc34)C(c3cccc([N+](=O)[O-])c3)N2C(=O)CN1CCCO (some centres undefined),.,.,95.6*,.,0.0,.,95.4*,-0.6,92.7*
COc1cccc(C2c3[nH]c4ccccc4c3C[C@H]3C(=O)N(c4ccccc4C(=O)N4CCCC4C(=O)O)C(=O)N23)c1 (some centres undefined),.,.,6.4*,.,-8.3,.,15.8*,-0.7,4.2
O=c1[nH]c2ccc(Cl)cc2c(=O)n1Cc1ccco1,5.5,-11.5,9.4*,-10.8,-4.4,-3.9,27.9*,-3.2,12.5
SMILES,p97 ATPase inh,p47phox inh,Tb MetRS inh,eIF4E-4G inh,UBC9 SUMO inh,14-3-3 Bad inh,Tb MetRS conf,Jurkat cytotox,TbMetRS FP orth
Fc1ccc(-c2nn(-c3ccccc3)cc2CNCc2ccccc2)cc1,-1.3,-5.9,0.2,-0.4,-24.2,-2.0,.,.,.
CC(C)(C)c1ccccc1NC(=O)c1ccc(-n2cncn2)c([N+](=O)[O-])c1,.,.,13.5*,.,.,.,43.4*,2.0,14.0
Cc1ccc2nc(-c3cccc(NC(=O)c4ccco4)c3)[nH]c2c1,-7.0,-57.0,6.0*,-6.9,-16.9,-5.4,9.1*,9.4,56.3*
COc1ccc(-n2c(SC(CN3CCCCC3)CN3CCCC3=O)nc3ccccc3c2=O)cc1 (centres undefined),0.1,-9.2,-0.1,5.2,27.5,24.8,.,.,.
Cc1cc(Oc2cccc3c2S(=O)(=O)N(C2CCCC2)CC(COCc2ccccc2)O3)cc(C)c1C (centres undefined),.,.,-0.2,.,.,.,.,.,.
c1ccc2c(c1)CCN(c1ncnc3c1[nH]c1ccccc13)C2,.,-18.4,12.9*,0.6,11.8,-6.9,9.1*,46.5*,9.8
Cc1cccc(NC(=O)CCC(=O)N/N=C/c2ccc(O)cc2O)c1,.,.,53.8*,.,10.0,.,80.6*,-0.1,46.2*
C[C@H](CO)N1C[C@H](C)[C@@H](CN(C)S(=O)(=O)c2ccccc2)Oc2ccc(NC(=O)Nc3ccccc3)cc2C1=O,.,.,7.2*,.,.,.,18.9*,-2.8,2.9
CC1(C)C(=O)C=C(N2CCCCC2)c2ccccc21,.,.,-0.1,.,.,.,.,.,.
